Screens as filed in PubChem.
Compounds with a hit are over-represented: about 1.7% of the library has one in this group of screens.
ARNT-TACC3 inh = disrupts binding between human ARNT and TACC3; Q9Y6A5; AlphaScreen His-ARNT PAS-B/GST-TACC3 binding, luminescence; TACC3 fragment carries E629A point mutation; inhibition, % at 9.99 µM; actives 0.66% (n = 390,000);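 active = mean inhibition of replicates at least 50% and at least half of replicates each reaching 50%; inconclusive = half or more replicates reach 50% but mean below 50%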;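 note: 0% = complete ARNT plus TACC3 wells and 100% = ARNT alone without TACC3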
CAL PDZ FP-1 = inhibitors of human CAL PDZ peptide binding; inhibition, % at 24.9 µM; purified CAL PDZ, TMR-peptide fluorescence polarization, 1 h; Q9HD26; actives 0.92% (n = 300,000);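 active = mean inhibition of at least 30% with at least half of replicates also reaching 30%; inconclusive = no clear call, values can overlap the other calls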;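 note: 0% = DMSO neutral control and 100% = excess unlabeled competitor peptide PRC23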
Rce1 inh = blocks yeast Ras-converting enzyme; calls only; yeast membranes, quenched prenylated peptide cleavage fluorescence; AID 2563; actives 0.27% (n = 290,000);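 active = fall in fluorescence gain of 50% or more versus controls, with final raw signal at or below 3038400; inconclusive = same 50% fall but final raw signal above 3038400; inactive = fall in fluorescence gain under 50%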;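 note: plate controls were neutral control wells for no effect and wells lacking membranes for full effect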
Target sequence (Q03530 whole entry, looked up): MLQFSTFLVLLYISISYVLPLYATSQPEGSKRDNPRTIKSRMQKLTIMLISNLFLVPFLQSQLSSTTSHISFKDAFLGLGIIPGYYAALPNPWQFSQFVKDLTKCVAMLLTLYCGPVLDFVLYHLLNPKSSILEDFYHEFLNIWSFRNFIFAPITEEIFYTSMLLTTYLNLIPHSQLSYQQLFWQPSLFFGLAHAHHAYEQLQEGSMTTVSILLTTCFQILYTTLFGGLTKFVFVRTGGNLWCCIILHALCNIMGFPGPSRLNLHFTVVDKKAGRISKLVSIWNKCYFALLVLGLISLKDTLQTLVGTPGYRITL
AI-2 QS mod = modulates the Vibrio harveyi AI-2 quorum sensing system; Vibrio harveyi JMH597 AI-2 luminescence/OD600 ratio, 9 h; active compounds read low; strain lacks LuxN and CqsS sensors; 0 = neutral-control median; AID 2094; actives 0.4% (n = 300,000); activity change, % at 7.5 µM; in the data active = activity change below about -75%, passing the limit was not always enough; inconclusive = no clear call, values can overlap the other calls;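 note: luminescence divided by OD600 gain over 9 h not by final OD600 alone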
CAL PDZ FP-2 = inhibitors of human CAL PDZ peptide binding. AID 504414. purified CAL PDZ, TMR-peptide fluorescence polarization, 1 h. Q9HD26. actives 0.02% (n = 330,000). inhibition, % at 20 µM;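 active = highest replicate inhibition of at least 40%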;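 note: plate controls were DMSO neutral control wells for no effect and unlabeled competitor peptide control wells for full effect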
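Material: tagged CAL PDZ protein CerCALP, purified; buffer or medium: sodium phosphate/NaCl buffer pH 7.4 with TCEP, IgG, Thesit; also added: fluorescent TMR peptide probe; schedule: 1 h incubation at room temperature before polarization reading; technique: fluorescence polarization from S- and P-plane intensities, G-factor corrected; control set: unlabelled peptide and DMSO controls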
Numbers without * were called inactive; i = inactive; ? = inconclusive; · = not tested or not shown; + = active, no number.

SMILES	ARNT-TACC3 inh	CAL PDZ FP-1	Rce1 inh	AI-2 QS mod	CAL PDZ FP-2
COc1cccc2c1O/C(=N\O)C(C(=O)Nc1ccc(C)cc1)C2 (centres undefined)	-1	-2	i	-89*	0
Cc1ccc2nc(N(CCCN(C)C)C(=O)c3ccc4c(c3)CCCC4)sc2c1	34	-3	i	5	-3
C[C@H](CO)N1C[C@H](C)[C@H](CN(C)C(=O)CC2CC2)Oc2ncc(C#C[C@@H](C)O)cc2C1=O	-4	·	·	·	·
O=C(c1ccc(OC2CCN(C/C=C/c3ccccc3)CC2)cc1)N1CCCCC1	4	37*	i	53	13
CCOc1cc(N2CCOCC2)c(OCC)cc1NC(=O)c1cc(C)cc(C)c1	-2	76*	i	20	1
CC1(C)C(/C=C/C=C/C=C/C=C2\N(CCCCS(=O)(=O)O)c3ccc4ccccc4c3C2(C)C)=[N+](CCCCS(=O)(=O)[O-])c2ccc3ccccc3c21	65*	-9	·	·	2
OCC1(Cc2ccc(Cl)cc2)CCN(Cc2ccc(F)c(F)c2)CC1	-1	66*	i	7	-1
Cc1cc(C)nc(SCC(=O)Nc2ccc(N3CCOCC3)c(Cl)c2)n1	4	-1	·	·	-1
CCC(C)[C@H](NC(=O)N1CCC(C)CC1)C(=O)OC (some centres undefined)	-7	52*	i	10	0
Cc1cccc(-n2c(=O)c3c4c(sc3n3c(=S)[nH]nc23)CCC4)c1	5	-12	·	1	0
COc1ccc(N(CC(=O)NCc2ccc(C)cc2)S(=O)(=O)c2c(C)[nH]c(=O)[nH]c2=O)cc1	1	-2	i	14	-2
O=C(NCCCCc1ccccc1)c1cc([N+](=O)[O-])cc([N+](=O)[O-])c1	3	·	·	·	-1
C[C@H](CO)N1C[C@H](C)[C@H](CN(C)Cc2ccccc2)Oc2ncc(C#CC3(O)CCCC3)cc2C1=O	1	·	·	·	·
O=C(Cn1cncn1)N/N=C/c1ccccc1O	78*	0	i	16	-2
CC(=O)c1c(O)cc(O)c(C(C)=O)c1O	-7	1	+	-24	0
O=C(O)COc1ccccc1/C=N/NC(=O)c1cc(-c2ccccc2)nc2ccccc12	23	-3	i	18	-3
Cc1cc(NC2CCCC2)n2nc(C)c(-c3ccccc3)c2n1	-10	32*	i	50	-1
Cc1noc(C)c1NC(=O)N(C)C[C@H]1OCCCC[C@@H](C)Oc2ccc(NC(=O)c3ccccc3)cc2C(=O)N([C@H](C)CO)C[C@@H]1C	-3	·	·	·	·
O=C(Nc1ccc(N2CCOCC2)c(Cl)c1)c1ncn[nH]1	58*	-1	i	28	0
O=C(Cn1[nH]c(=O)c2ccccc2c1=O)OCC(=O)N1CCCc2ccccc21	3	69*	i	47	-2
COc1cccc2sc(Nc3nnc(-c4ccc(F)cc4)o3)nc12	-1	·	i	20	-5
Cc1nc(SCC(=O)N2CCN(c3ccccc3)CC2)c2oc3ccccc3c2n1	3	64*	i	8	-1
CCOc1ccccc1N1C(=O)CN(Cc2ccc(OC)c(OC)c2)C1=S	-12	48*	i	23	·
COC(=O)C1=CN(Cc2ccc(OC)c(OC)c2)C=C(C(=O)OC)C1c1cccc(F)c1	-3	58*	·	·	-15
CC(C)(C)Nc1nc(C(N)=O)nc(N2CCOCC2)n1	22	·	i	15	0
NC(=O)[C@H]1CC2(CC(c3cccc(NC(=O)COc4ccc(Cl)cc4)c3)=NO2)CN1C(=O)C(c1ccccc1)c1ccccc1 (some centres undefined)	5	1	+	19	0
CCC(c1nnc(SC(C)C(=O)NC2CC2)n1-c1ccc(OC)cc1)N(C)C (centres undefined)	-3	68*	·	·	1
CCCn1cc(NC(=O)c2cc(-c3ccccc3)on2)cn1	-3	0	i	38	-4
CCNC(=O)C[C@H]1CC[C@@H](NC(=O)NC2CCCCC2)[C@@H](CO)O1	27	·	·	·	·
COc1ccc(C2CC(c3ccccc3OC(C)=O)=NN2C(=O)/C=C/c2ccccc2)cc1 (centres undefined)	8	52*	i	4	-1
